High-throughput results: PubChem, Sanford-Burnham Center for Chemical Genomics
Most compounds without a hit are left out; they make up all but 2% or so of the library.
SUMO1 PPI mod: modulators of human SUMO1-mediated protein-protein interactions | P63165 | SUMO1 binding to a labelled peptide, TR-FRET, 1 h | inhibition, % at 20 µM | 360,000 compounds, 0.33% hits; in the data active = inhibition above about 37%
STEP block: inhibitors of human striatal-enriched phosphatase STEP. P54829. inhibition, % at 20 µM. recombinant STEP, OMFP fluorogenic substrate, fluorescence. 360,000 compounds, 0.25% hits. AID 588621;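 active = inhibition at 20 µM, scaled per plate between control wells, above about 37%, limit read from the data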;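 note: 0% = DMSO with enzyme and substrate and 100% = substrate only without enzyme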
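Material: STEP (striatal-enriched tyrosine phosphatase) enzyme, cell-free | Medium: 50 mM Bis-Tris pH 6.0 with 2.5 mM DTT and 0.005% Tween 20 | Read-out: Percent inhibition scaled to no-enzyme and uninhibited-enzyme controls, plate-pattern corrected | Signal: Fluorescence read at 480 nm ex / 540 nm em | Times: 20 min reaction, room temperature, in the dark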
LMPTP inh: blocks human LMPTP phosphatase | recombinant LMPTP-A, OMFP fluorogenic substrate, fluorescence intensity | inhibition, % at 20 µM | 360,000 compounds, 0.22% hits | AID 651560;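 active = compounds that cut the enzyme signal by at least half of the control window in the single-dose screen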;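 note: plate controls were DMSO wells with enzyme plus substrate for no effect and substrate without enzyme for full effect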
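Test system – LMPTP-A enzyme · Amount – LMPTP-A at 0.625 nM final in the reaction · Buffer or medium – Bis-Tris pH 6.0, DTT, detergent · Reagent – OMFP 400 µM · Doses – single 20 µM dose · Schedule – reaction 50 min, room temperature, dark · Detection – fluorescence intensity of OMFP turnover product · Evaluation – percent inhibition versus substrate-only and uninhibited controls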
DNMT1 inh: DNMT1 (human) enzyme inhibition | inhibition (reported as % activation of signal), % at 10 µM | P26358 | 360,000 compounds, 0.83% hits | AID 588458 | DNMT1 molecular beacon, Hinp1I cleavage, fluorescence; in the data active = inhibition above about 50%
Scp-1 inhibitor: inhibitors of human Scp-1 phosphatase. Q9GZU7. Recombinant Scp1, phosphopeptide, malachite green phosphate absorbance. inhibition, % at 20 µM. 340,000 compounds, 0.88% hits. AID 493091;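 active = inhibition above about 50% at 20 µM, limit read from the data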;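 note: plate controls were DMSO wells with enzyme for no effect and wells lacking enzyme for full effect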
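System: SCP-1 catalytic domain; Reagent: Phospho 17-mer peptide substrate; Doses: one concentration, 20 µM, with 1.0% DMSO; Incubation: 45 min room-temperature reaction, 5 min colour, 30 min stabiliser; Signal: Phosphate-binding colour reagent, absorbance read at 630 nm.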
CSN deneddyl inh: CSN deneddylation inhibition; 360,000 compounds, 0.38% hits; Q92905; Purified CSN, SCF-Nedd8-OG deneddylation, fluorescence polarization; inhibition, % at 12.5 µM;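 active = pattern-corrected inhibition above about 35%, with an unprinted fluorescence ratio check between 0.5 and 1.5, limit read from the data, passing the limit was not always enough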;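 note: 0% = enzyme with substrate and 100% = substrate without enzyme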
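Material: human Csn5 produced in HEK293T cells; Input: enzyme 0.24 nM; Reagent: SCFSkp2-Nedd8OG substrate at 10 nM final; Dosing: 12.5 µM compound; Incubation: 90 min reaction at room temperature; Detection: fluorescence polarization of the substrate; Evaluation: % inhibition of substrate cleavage by Csn5; Control set: substrate-only high control, full reaction low control.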
STEP inh conf: STEP (human) phosphatase inhibition, single concentration confirmation; shares compounds with STEP block; recombinant STEP, OMFP fluorogenic substrate, fluorescence; inhibition, % at 20 µM; 520 compounds, 32% hits; call rule not given here;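 note: 0% = enzyme with substrate plus DMSO and 100% = substrate without enzyme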
* = called active by the depositor; . = no result shown.

SMILES	SUMO1 PPI mod	STEP block	LMPTP inh	DNMT1 inh	Scp-1 inhibitor	CSN deneddyl inh	STEP inh conf
CCn1c(SCC(=O)N/N=C/C=C\c2ccccc2[N+](=O)[O-])nc2ccccc21	-18.7	51.8*	1.8	-3.9	-7.0	-0.4	19.0
CCOc1ccc(/C=N/NC(=O)c2[nH]c3ccc(C)cc3c2C)cc1	22.7	79.7*	30.4	-6.6	-4.5	19.9	6.3
Cc1ccc(C(=O)N/N=C\c2ccc(OC(=O)c3cccc(F)c3)cc2)cn1	4.3	82.1*	61.7*	2.7	7.6	2.7	-5.4
CC(Sc1nncs1)C(=O)Nc1ccc(S(=O)(=O)Nc2ncccn2)cc1 (stereo not drawn)	-1.4	-5.5	-0.7	2.1	-2.2	-1.1	.
COCCCN(C(=S)Nc1c(C)cc(C)cc1C)C(C)c1ccccn1 (stereo not drawn)	0.0	46.4*	-2.4	2.6	-2.9	-4.3	24.8*
COc1cccc(C(=O)/C=C/Nc2ccc(S(=O)(=O)Nc3onc(C)c3C)cc2)c1	3.3	43.2*	3.0	-3.8	-1.8	-9.2	6.5
CCOc1ccc(CCNC(=O)Cn2ccc3ccccc3c2=O)cc1OCC	0.1	0.1	-1.3	1.0	0.4	-3.1	.
COc1ccc(N(CC(=O)NCCc2ccc(OC)c(OC)c2)S(=O)(=O)c2ccc(OC)c(OC)c2)cc1	2.5	-1.2	1.2	-1.6	-7.5	4.2	.
Cn1c(SCC(=O)Nc2ccc3nc(SCC(=O)NC4CC4)sc3c2)nnc1-c1ccccc1	0.9	6.5	-0.2	-6.0	-2.7	5.0	.
Cc1ccc([N+](=O)[O-])cc1-c1ccc(/C=N/NC(=O)c2cc3c(ccc4ccccc43)o2)o1	37.6	2.8	3.2	49.6	2.9	0.3	.
NC(=NCc1ccc2c(c1)OCO2)NC(=O)c1ccccc1	11.8	70.3*	21.6	-7.9	14.7	19.6	34.7*
Cc1ccc(COc2ccc(CNCCCN3CCCCCC3=O)cc2)cc1	1.6	75.4*	-2.6	0.7	0.7	1.4	8.1
COC(=O)Nc1sc2c(c1C(N)=O)CCC(C)C2 (stereo not drawn)	2.0	97.1*	2.3	0.7	-2.9	-4.9	80.5*
O=C(NN1C(=O)/C(=C/c2cccc(O)c2)SC1=S)c1ccccc1O	1.4	-2.4	2.7	0.7	-11.3	-4.9	.
COc1ccc(NC(=S)N(CCC(C)C)C2CCN(C(C)C)CC2)cc1Cl	0.9	97.6*	1.7	1.6	-5.7	-2.4	79.0*
O=C(O)c1cccc(Cn2c(Cl)c(/C=N/NC(=O)c3ccccc3)sc2=O)c1	-5.8	3.3	-0.8	-1.3	-9.5	-5.7	.
COc1ccc(COc2ccsc2C(=O)Nc2ccc(Cl)c(Cl)c2)cc1	0.4	54.6*	21.3	46.7	42.1	-3.0	13.6
CCCN(CC(=O)Nc1ccccc1OC)C(=O)Cc1ccc2c(c1)CCC2	-0.1	71.4*	-0.1	-3.2	-4.9	-1.7	45.8*
O=C1CC2(CCN(C(=O)C3CC(=O)N(c4ccc(F)cc4)C3)CC2)Oc2ccccc21 (stereo not drawn)	0.8	-1.7	-1.9	4.0	-0.8	-0.7	.
COc1cc(-c2cc(C(=O)Nc3ccc(O)cc3)c3ccccc3n2)cc(OC)c1OC	-3.8	2.4	0.4	-5.8	-9.0	5.3	.
Cc1cc(N2CCN(C(=O)c3ccco3)CC2)c2ccccc2n1	-0.1	71.1*	7.2	0.2	-18.7	-1.8	-0.5
S=C1NC[C@H](Cc2ccccc2)N1CC1CCN(CCCC2CCCC2)CC1	-2.3	43.0*	1.7	5.1	15.5	1.0	14.9
CCOCCCNc1nc2c(C)cccn2c(=O)c1/C=C1\SC(=S)N(C(C)CC)C1=O (stereo not drawn)	-31.9	-47.6	4.4	3.7	-4.2	-78.1	.
N#CC(C(=O)NCCc1ccccc1)c1nc2ccccc2nc1N1CCCCC1 (stereo not drawn)	0.3	1.7	1.3	7.8	46.4	2.9	.
COc1cccc(CNC(=O)C2CSC3(C)CCC(=O)N23)c1 (stereo not drawn)	-4.4	-5.5	-0.2	3.3	-9.0	14.8	.
SMILES	SUMO1 PPI mod	STEP block	LMPTP inh	DNMT1 inh	Scp-1 inhibitor	CSN deneddyl inh	STEP inh conf
CC(=O)Nc1ccccc1-c1nc2ccccc2nc1OCC(=O)c1ccc(Cl)cc1	-0.8	56.8*	-0.7	-2.2	-4.4	-6.0	-3.0
COc1ccc(OC)c(NC(=O)CSc2nc3n[nH]c(C)c3c(=N)n2-c2cccc(Cl)c2C)c1	5.9	-2.5	-2.3	-10.7	0.6	-5.0	.
CCOC(=O)N1CCC(N(CCN(C)C)C(=S)Nc2cc(Cl)ccc2C)CC1	2.5	65.1*	-9.9	-1.1	-12.9	4.3	35.6*
S=C(Nc1ccccc1Cl)NC1CCC(NC(=S)Nc2ccccc2Cl)CC1 (stereo not drawn)	2.3	43.6*	-2.5	19.6	-5.2	4.0	3.7
Cc1cc([N+](=O)[O-])c(C)cc1-c1ccc(/C=N/n2cnnc2)o1	-12.8	49.8*	9.0	1.7	45.7	6.2	-1.0
Cc1cc(Nc2cccc(Cl)c2Cl)n2ncnc2n1	2.5	1.3	-0.9	1.4	5.6	3.4	.
CC(C(=O)Nc1ccc(O)cc1C(=O)O)N1C(=O)/C(=C\c2cccs2)SC1=S (stereo not drawn)	6.5	77.0*	7.7	-6.1	34.0	25.5	79.9*
CCCCNC(=O)c1cccc(C(=O)NCCCC)c1	3.0	95.9*	-1.4	1.2	-8.4	-5.5	4.8
Cc1ccc(N(C)S(=O)(=O)c2cccc(C(=O)OCC(=O)c3c(N)n(C)c(=O)n(C)c3=O)c2)cc1	0.3	-2.1	2.1	-7.4	33.5	-2.7	.
CCCCNC(=O)COC(=O)c1c2c(nc3ccccc13)/C(=C/c1cccs1)CC2	-8.9	5.3	4.2	-23.5	5.5	6.9	.
CC1CCN(c2c([N+](=O)[O-])c(=O)oc3ccccc23)CC1	0.0	53.0*	-1.4	1.1	-7.8	-0.1	1.5
CC1(C(=O)Nc2ccc3nc[nH]c3c2)CCN1C(=O)C1(c2ccccc2)CCCC1 (stereo not drawn)	2.2	-0.3	1.6	-0.7	.	-2.8	.
C[C@@H]1CN([C@@H](C)CO)C(=O)c2cc(Br)cnc2O[C@@H]1CN(C)S(C)(=O)=O	0.2	-0.6	-1.7	8.3	.	0.2	.
Cc1cc([N+](=O)[O-])ccc1NC(=O)Cc1ccc(F)cc1	-10.3	117.4*	-1.2	-0.7	-5.5	-6.5	1.3
O=C(Nc1nc(-c2ccc3c(c2)Cc2ccccc2-3)cs1)c1ccccc1	-7.1	47.2*	-0.8	25.8	-1.8	-10.4	2.3
COC(=O)c1ccc(NC(=O)c2cn(-c3ccccc3)nc2-c2ccncc2)cc1	19.1	46.2*	1.5	-8.1	6.2	22.8	-4.4
COc1cc(NS(=O)(=O)c2ccc(NC(=O)c3cccnc3)cc2)ncn1	5.7	-2.2	0.3	0.2	-6.1	1.1	.
Cc1ccc(C)c(S(=O)(=O)N2CCN(CC(=O)NC(=O)NCc3ccco3)CC2)c1	2.0	0.4	-1.1	-4.0	12.1	-2.2	.
Cc1ccc(C(=O)Nc2cccc(C(F)(F)F)c2)cc1NC(=O)c1c[nH]c2cc(C(F)(F)F)ccc2c1=O	4.7	3.9	0.8	19.8	-5.0	-1.8	.
